Experiments:
SK-MEL-2 = experiment: Cytotoxicity against human SK-MEL-2 cells assessed as reduction in cell viability; format: functional, cell-based
MIA PaCa-2 [1] = experiment: Cytotoxicity against human MIAPaCa2 cells assessed as reduction in cell viability after 48 hrs by SRB assay; format: functional, cell-based; conditions: MIA PaCa-2, 48 h
Summary of the method: (§1)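 SRB assay. Compounds active at 10 µM in the primary screen were retested at 1, 2.5 and 5 µM, and IC50 was calculated from these concentrations. The normal breast epithelial line fR2 was tested alongside the cancer lines.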

HCT-116 [2] = experiment: Induction of morphological changes in human HCT116 cells assessed as change in cell morphology after 24 hrs by phase contrast microscopic method; format: functional, cell-based
Summary of the method: (§2)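 HCT 116 cells were treated at 0.7, 1.4, 2.0 and 2.5 µM for 24 h, then examined under a phase contrast microscope for growth arrest and morphological change.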

[3] = Cytotoxicity against human FR2 cells assessed as reduction in cell viability after 48 hrs by SRB assay; format: cell-based; conditions: FR2, 48 h; summary of the method: as §1
A549 [4] = experiment: Cytotoxicity against human A549 cells assessed as reduction in cell viability after 48 hrs by SRB assay; format: functional, cell-based; conditions: A549, 48 h; summary of the method: as §1
PC-3 [5] = experiment: Cytotoxicity against human PC3 cells assessed as reduction in cell viability after 48 hrs by SRB assay; format: functional, cell-based; conditions: PC-3, 48 h; summary of the method: as §1
MCF7 [6] = experiment: Cytotoxicity against human MCF7 cells assessed as reduction in cell viability after 48 hrs by SRB assay; format: functional, cell-based; conditions: MCF7, 48 h; summary of the method: as §1
HCT-116 [7] = experiment: Antimigratory activity in human HCT116 cells assessed as inhibition of wound closure after 24 hrs by wound healing assay; format: functional, cell-based
Summary of the method: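 HCT 116 monolayers were scratched, then treated at 1.4, 2.0 and 2.5 µM for 24 h. Wound area was measured at 0 and 24 h. Migration was derived from the recovered scratch area relative to 0 h and to the matching control.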

HCT-116 [8] = experiment: Cytotoxicity against human HCT116 cells assessed as reduction in cell viability after 48 hrs by SRB assay; format: functional, cell-based; conditions: HCT-116, 48 h; summary of the method: as §1
[9] = Selectivity index, ratio of IC50 for human FR2 cells to IC50 for human A549 cells; format: functional
Summary of the method: (§3)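 Selectivity index is the IC50 in normal breast epithelial fR2 cells divided by the IC50 in each cancer line. All IC50 values come from the SRB assay.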

HCT-116 [10] = experiment: Induction of mitochondrial membrane potential loss in human HCT116 cells after 24 hrs by rhodamine-123 dye based fluorescence microscopy; format: functional, cell-based
Summary of the method: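 HCT-116 cells were treated at 0.7, 1.4, 2.0 and 2.5 µM and stained with rhodamine-123. Loss of membrane potential was read as a decrease in fluorescence compared with untreated cells.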

[11] = Selectivity index, ratio of IC50 for human FR2 cells to IC50 for human PC3 cells; format: functional; summary of the method: as §3
MIA PaCa-2 [12] = experiment: Growth inhibition of human MIAPaCa2 at 10 uM after 48 hrs by SRB assay relative to control; format: functional; conditions: MIA PaCa-2, 48 h, read-out: GI
Summary of the method: (§4)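 Primary SRB screen of every compound at a single concentration of 10 µM. Growth inhibition is expressed relative to control.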

[13] = Selectivity index, ratio of IC50 for human FR2 cells to IC50 for human MIAPaCa2 cells; format: functional; summary of the method: as §3
A549 [14] = experiment: Growth inhibition of human A549 cells at 10 uM after 48 hrs by SRB assay relative to control; format: functional; conditions: A549, 48 h, read-out: GI; summary of the method: as §4
[15] = Selectivity index, ratio of IC50 for human FR2 cells to IC50 for human HCT116 cells; format: functional; summary of the method: as §3
HCT-116 [16] = experiment: Induction of morphological changes in human HCT116 cells assessed as cell growth arrest after 24 hrs by phase contrast microscopic method; format: functional, cell-based; summary of the method: as §2
PC-3 [17] = experiment: Growth inhibition of human PC3 cells at 10 uM after 48 hrs by SRB assay relative to control; format: functional; conditions: PC-3, 48 h, read-out: GI; summary of the method: as §4
HCT-116 [18] = experiment: Growth inhibition of human HCT116 cells at 10 uM after 48 hrs by SRB assay relative to control; format: functional; conditions: HCT-116, 48 h, read-out: GI; summary of the method: as §4
HCT-116 [19] = experiment: Antiproliferative activity against human HCT116 cells assessed as reduction in colony formation after 14 days by crystal violet staining based clonogenic assay; format: functional, cell-based
Summary of the method: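 HCT 116 cells were treated at 0.7, 1.4 and 2.8 µM. Colonies formed over 14 days of treatment and were compared with untreated control.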

[20] = Selectivity index, ratio of IC50 for human FR2 cells to IC50 for human MCF7 cells; format: functional; summary of the method: as §3
MCF7 [21] = experiment: Growth inhibition of human MCF7 cells at 10 uM after 48 hrs by SRB assay relative to control; format: functional; conditions: MCF7, 48 h, read-out: GI; summary of the method: as §4
A549 [22] = experiment: Growth inhibition of human A549 cells after 18 hrs; format: functional, cell-based; conditions: A549, 18 h
Summary of the method: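 Sulforhodamine B (SRB) assay on A-549 human lung cancer cells. Compounds were first screened at 10 µM. Those active at 10 µM were retested at 1, 2.5 and 5 µM, and IC50 was calculated from these concentrations.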

DLD-1 = experiment: Cytotoxicity against human DLD1 cells assessed as cell growth inhibition after 18 hrs; format: functional, cell-based; conditions: DLD-1, 18 h

Structure (SMILES)	IC50 (MIA PaCa-2 [1]) [µM]	IC50 [3] [µM]	IC50 (A549 [4]) [µM]	IC50 (PC-3 [5]) [µM]	IC50 (MCF7 [6]) [µM]	IC50 (HCT-116 [8]) [µM]	Ratio IC50 [9]	Ratio IC50 [11]	inhibition of growth at 10 µM (MIA PaCa-2 [12]) [%]	Ratio IC50 [13]	inhibition of growth at 10 µM (A549 [14]) [%]	Ratio IC50 [15]	inhibition of growth at 10 µM (PC-3 [17]) [%]	inhibition of growth at 10 µM (HCT-116 [18]) [%]	Ratio IC50 [20]	inhibition of growth at 10 µM (MCF7 [21]) [%]	also measured
CC(C)[C@@H]1CC[C@]2(C(=O)O)CC[C@]3(C)[C@H](CC[C@@H]4[C@@]5(C)C=C(C#N)C(=O)C(C)(C)[C@@H]5CC[C@]43C)[C@@H]12																	IC50 (SK-MEL-2): 0.81 µM
C=C(C)[C@@H]1CC[C@]2(C(=O)O)CC[C@]3(C)[C@H](CC[C@@H]4[C@@]5(C)C/C(=C\c6ccc([N+](=O)[O-])cc6)[C@H](O)C(C)(C)[C@@H]5CC[C@]43C)[C@@H]12	3.2	16.8	1.5	1.6	3.5	1.36	11.2	10.5	81	5.25	73	12.35	56	92	4.8	85	Activity (HCT-116 [2]): Dose-dependent effect; inhibition (HCT-116 [7]): Dose-dependent effect; Activity (HCT-116 [10]): Dose-dependent effect; Activity (HCT-116 [16]): Dose-dependent effect; inhibition (HCT-116 [19]): Dose-dependent effect
CC(C)[C@@H]1CC[C@]2(C(=O)O)CC[C@]3(C)[C@H](CC[C@@H]4[C@@]5(C)C=C(Cl)C(=O)C(C)(C)[C@@H]5CC[C@]43C)[C@@H]12																	IC50 (SK-MEL-2): 0.13 µM
C=C(C)[C@@H]1CC[C@]2(C(=O)O)CC[C@]3(C)[C@H](CC[C@@H]4[C@@]5(C)C/C(=C\c6ccc(Br)o6)C(=O)C(C)(C)[C@@H]5CC[C@]43C)[C@@H]12	5.2	13.6	2.9	5.7	5.6	2.9	4.69	2.389	75	2.619	91	4.696	79	87	2.432	92	
C=C(C)[C@@H]1CC[C@]2(C(=O)OCC(N)(CO)CO)CC[C@]3(C)[C@H](CC[C@@H]4[C@@]5(C)CC[C@H](OC(C)=O)C(C)(C)[C@@H]5CC[C@]43C)[C@@H]12																	IC50 (A549 [22]): 2.5 µM
C=C(C)[C@@H]1CC[C@]2(C(=O)O)CC[C@]3(C)[C@H](CC[C@@H]4[C@@]5(C)C/C(=C\c6ccccc6Br)C(=O)C(C)(C)[C@@H]5CC[C@]43C)[C@@H]12	4.04	19	6.1	7.6	7.7	4.3	3.111	2.497	81	4.698	90	4.413	77	86	2.464	80	
C=C(C)[C@@H]1CC[C@]2(COC(C)=O)CC[C@]3(C)[C@H](CC[C@@H]4[C@@]5(C)CC[C@H](O[C@H]6O[C@H](CO)[C@@H](O)[C@H](O)[C@H]6O)C(C)(C)[C@@H]5CC[C@]43C)[C@@H]12																	IC50 (DLD-1): 4.45 µM
C=C(C)[C@@H]1CC[C@]2(C(=O)O)CC[C@]3(C)[C@H](CC[C@@H]4[C@@]5(C)C/C(=C\c6cccc7ccccc67)C(=O)C(C)(C)[C@@H]5CC[C@]43C)[C@@H]12	7.9	12.3	3.09	5.3	8.6	8.4	3.977	2.318	64	1.555	90	1.463	71	62	1.429	67	

From ChEMBL document CHEMBL4052644, “Synthesis of novel benzylidene analogues of betulinic acid as potent cytotoxic agents” (Eur J Med Chem, 2017)
